CSC inhib – cancer stem cell viability inhibitors, primary screen, luminescence | cancer stem cell-like cells viability | inhibition, % at 7.5 µM | hit rate 1.1% among 300,000 | AID 2717, 2010; in the data active = inhibition above about 75%; tested in HMLE shEcad cells
Efflux pump mplx – inhibitors of Candida efflux pumps in yeast, primary screen, S. cerevisiae, Nile Red, multiplex; S. cerevisiae Candida pump triplex; inhibition, % at 10 µM; hit rate 0.44% among 330,000; AID 485275, 2010;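 active = plate passing quality check with inhibition over a set limit, or well fluorescence over plate mean plus 4 SD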;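 note: Nile Red retained in pooled yeast measured as flow cytometry median fluorescence; 0% = buffer negative control and 100% = Enniatin B positive control; higher means more Nile Red kept so more efflux inhibition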
Mot1-301 SUMO – yeast Mot1-301 growth rescue at high temperature, primary screen, SUMOylation pathway inhibitor project, S. cerevisiae, ATP luminescence, 38.5C | AID 2716, 2010 | S. cerevisiae Mot1-301 growth rescue; percent above DMSO median, 100 means doubled | growth rescue, % at 18.8 µM | hit rate 1% among 320,000;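 active = every valid replicate shows activation above 250% relative to neutral control wells; inactive = the rest, any valid replicate at or below 250%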;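 note: OY570 slx delta 5 strain wells were the positive control but not used for scaling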
Beta apoptosis – inhibitors of cytokine-induced beta cell apoptosis, primary screen, luminescence; INS-1E cytokine-induced death, ATP luminescence, 48 h; percent of positive-control rescue, neutral wells zero; protection from apoptosis, % (no concentration beside the values); hit rate 0.8% among 300,000; AID 435005, 2010;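 active = Every replicate reaches about 75%, or at least half do and their mean reaches it too, limit read from the data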;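 note: 0% = cytokine-treated negative control wells and 100% = positive control rescue; higher means more ATP so stronger rescue from cytokine killing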
T cruzi repl – inhibitors of intracellular T. cruzi growth, primary screen, luminescence, NIH3T3 host cells | hit rate 1.4% among 300,000 | AID 1885, 2009 | T. cruzi beta-gal in NIH3T3, 90 h | inhibition, % (test concentration not listed);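 active = mean inhibition across valid replicates above about 55%, limit read from the data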;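 note: signal also drops with host cell toxicity which is not excluded here; 0% = plate median of DMSO wells and 100% = zero luminescence signal; higher percent means less beta-gal luminescence so fewer parasites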
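assay system = mouse NIH/3T3 fibroblasts infected with β-gal-expressing T. cruzi Tulahuen C4 | input = 5,000 NIH/3T3 host cells per well | buffer or medium = DMEM plus 2% FBS | timing = 3 h host attachment, then at least 90 h co-culture | measured by = GalScreen luminescence, 60 min | evaluation = luminescence reflecting intracellular parasite burden, expressed as percent inhibition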
WT yeast gro inh – growth inhibition of WT strain, primary screen, mitochondrial fusion inhibitor project, WT and mutant strains, chemical genetic | AID 1362, 2008 | hit rate 2.1% among 190,000 | inhibition, % at 10 µM | mitochondrial fusion phenotypic screen; in the data active = inhibition above about 58%; tested in S. cerevisiae
Yeast Mot1 SUMO – growth restoration of Mot1-301 yeast on galactose, dose response, SUMO pathway inhibitor project, whole organism, S. cerevisiae, ATP luminescence, cherry-picked samples | shares compounds with Mot1-301 SUMO | S. cerevisiae Mot1-301 galactose growth, 24 h; -100 = growth of slx-deleted rescue strain | growth activity, percent, % at 42 µM | 2,300 tested, under 10 active;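 active = Signal drops as the depositor expects, and the fitted half-maximal dose is no more than ten times the top valid tested dose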;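 note: more negative values mean stronger growth rescue toward the control strain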
Active calls of the source: *; x = not tested or not shown; + = active, no number; [ ] = dose if it differs, or a comment. Sampled rows, rich in hits. Any-hit rate of the full collection: about 4.8%.

SMILES	CSC inhib	Efflux pump mplx	Mot1-301 SUMO	Beta apoptosis	T cruzi repl	WT yeast gro inh	Yeast Mot1 SUMO
c1ccc2[nH]c(CSc3nccs3)nc2c1	6.6	0.0	370.7*	-8.4	-9.6	17.8	0.3
CCCCn1c(N)c(N(CC(C)C)C(=O)CSCC(=O)Nc2cccc(C)c2)c(=O)[nH]c1=O	0.5	0.3	366.3*	-1.3	5.3	x	-0.1
CSc1cc(C)c(OCC(=O)Nc2c(C)nn(C)c2C)c(C)c1	-6.6	-3.7	384.7*	1.2	-6.6	x	-0.2
Clc1ccc(CNCc2cccs2)cc1Cl	1.0	0.3	362.8*	-5.5	3.8	-16.4	0.7
COc1ccc2c(c1)[C@H]1[C@H](CO2)[C@H](c2ccccc2)[C@]2(C)C(=O)Nc3ccc(Br)cc3C(=O)N12	-0.9	-0.2	548.5*	-6.8	x	x	-0.8
Cc1ccc(S(=O)(=O)Nc2nc(-c3ccccc3)cs2)cc1	-6.0	-0.2	211.7	-0.3	9.2	x	x
CCN(CC)/C(=N\S(=O)(=O)c1ccc(F)cc1)c1ccccc1	-3.1	-0.1	550.9*	-2.3	-7.2	x	-0.2[21 µM]
COc1ccc(S(=O)(=O)n2nc(-c3ccc(Cl)cc3)cc2N)cc1OC	-5.9	-0.1	387.6*	-20.5	-1.6	24.5	0.5
Clc1cc(Cl)c(OCCCCn2cncn2)c(Cl)c1	-27.1	0.1	20.8	3.7	20.8	x	x
CSc1ncccc1C(=O)OCC(=O)Nc1ccc(N2CCOCC2)cc1	0.5	0.2	6.8	0.1	x	x	x
CCOc1ccccc1/C=N/Nc1ccnc(=O)[nH]1	-6.1	0.4	-24.1	21.4	-9.4	x	x
CC(=O)Nc1ccc(-c2cc(NC(C)=O)n(-c3ccccc3)n2)cc1	1.2	0.2	765.5	2.9	-16.4	9.5	x
COCCN1C(=O)C(=O)/C(=C(/O)c2ccc(S(=O)(=O)N3CCCCC3)cc2)C1c1ccc(O)c(OC)c1 (stereo not given)	-11.7	0.1	7.6	-1.5	-20.4	x	x
Cc1ccccc1C(=O)NC1CCN(CC(=O)N2CCCCC2C)CC1 (stereo not given)	-9.4	0.0	5.4	2.8	1.0	x	x
CN1CCN(C(=O)CCN2C(=O)/C(=C/c3ccccc3Cl)SC2=S)CC1	-4.2	0.1	378.3*	-79.4	10.8	-1.7	-0.6
CC(=O)Nc1cccc(OCCCNC(=O)c2ccc(C(C)(C)C)cc2)c1	14.1	-0.1	-21.9	2.3	5.8	x	x
CCCOc1ccc(C(=O)Nc2ccc(S(=O)(=O)N3C[C@@H]4C[C@@H](C3)c3cccc(=O)n3C4)cc2)cc1	10.9	0.3	5.7	-7.9	x	x	x
Nc1cc(-c2ccc(Cl)cc2)nn1S(=O)(=O)c1ccc(Cl)cc1	0.2	0.1	545.0*	x	26.1	13.0	0.0
C=CCn1c(COc2ccccc2F)nnc1SCC(=O)c1c[nH]c2ccccc12	0.5	0.0	-18.2	-9.8	16.7	-3.2	x
CC1CN(Cc2ccccc2)c2nc3c(c(=O)[nH]c(=O)n3C)n2C1 (stereo not given)	-4.1	0.1	475.2*	3.7	-9.9	x	0.0
Cc1cc(C)c(NC(=O)CNC(=O)c2cc([N+](=O)[O-])ccc2N2CCOCC2)c(C)c1	-12.2	0.0	507.3*	2.9	-10.9	x	-0.1
O=C(CSc1cccc[n+]1[O-])N1CCc2ccccc21	-3.6	0.2	898.4*	-2.1	-3.2	x	-0.6
COCCNCCCOc1ccc(C(C)(C)c2ccccc2)cc1	60.6	0.0	-5.7	-10.3	5.1	2.7	x
CCN(c1ccccc1)S(=O)(=O)c1ccc2c(c1)OCCO2	-1.6	-0.1	12.4	-5.5	x	x	x
COC(=O)N/N=C/c1ccc(-c2ccc(Cl)cc2Cl)o1	-10.0	0.1	454.5*	-19.3	16.6	x	-0.6
SMILES	CSC inhib	Efflux pump mplx	Mot1-301 SUMO	Beta apoptosis	T cruzi repl	WT yeast gro inh	Yeast Mot1 SUMO
CCC(C)(C)NC(=O)C(c1ccc(OC)cc1)N(C(=O)CCC(=O)Nc1cc(C)on1)c1ccc2c(c1)OCCO2 (stereo not given)	5.4	0.4	3.0	4.3	0.8	x	x
Cc1cc(C2=NNC(=NC3CC3)SC2)c(C)n1-c1c(C)n(C)n(-c2ccccc2)c1=O	x	0.1	-0.8	-8.0	-13.2	-8.9	x
COc1ccc2c(c1)OC[C@H]1[C@H]2N2C(=O)c3cc(Br)ccc3NC(=O)[C@@]2(C)[C@H]1c1ccccc1	-9.4	0.5	468.3*	5.1	x	x	-0.4
COc1ccc(C(=O)CSc2nnc(CNC(=O)c3ccccc3)n2C)cc1	-16.0	-11.9	397.4*	-2.3	0.8	x	0.7
O=C(/C=C/c1cccc([N+](=O)[O-])c1)NCCSCc1ccc(Cl)cc1Cl	32.0	0.0	367.6*	3.4	12.6	21.0	-0.5
Cc1ccc(C)c(N2CC(C(=O)Nc3nccs3)CC2=O)c1 (stereo not given)	x	0.2	-6.0	-2.9	-6.0	x	x
Cc1ccc(S(=O)(=O)N(C)c2ccc(OC(=O)CN3C(=O)NC4(CCCC4)C3=O)cc2)cc1C	-13.7	0.1	+	-10.1	-16.6	x	0.4
CC(C)n1c(CN(C)c2ccccc2)nc2ccccc21	13.7	0.1	875.1*	-5.1	-7.0	x	0.2
CCOC(=O)c1cnc2ccc(Cl)cc2c1N1CCN(C)CC1	5.5	0.0	616.0*	-5.7	13.9	-13.3	-0.2
CC(=O)Nc1ccc2c(c1)nc(CCN1CCN(C)CC1)n2C	-6.7	-0.1	624.7	-0.4	-2.6	7.1	x
COc1cc(/C=C2/N=C(c3ccccc3)OC2=O)c(F)cc1OCc1ccccc1	-9.6	1.1	-10.0	-8.9	-4.7	x	x
CC(C)C(O)(C(=O)NNc1ccccc1)C(C)C	0.1	-0.1	583.2*	-8.7	-3.1	x	0.6
C/C(=C\C(=O)N1CCc2ccccc21)C(=O)O	-13.6	-0.3	587.4*	-7.8	-11.4	-8.5	1.6
COCc1cc(=O)n2[nH]cc(-c3ccccc3)c2n1	4.8	0.0	150.0	7.0	-2.4	x	x
O=c1c2ccccc2c(-c2cccc(C(F)(F)F)c2)nn1-c1ccccc1	5.5	0.1	-4.1	-1.5	10.6	x	x
Cc1ccc(CSCCNC(=O)c2ccc(NS(C)(=O)=O)cc2)cc1	11.9	-0.1	453.3*	x	-16.3	7.7	-0.3
CC(=O)c1ccc(NC(=O)CSc2nnc(-c3ccco3)o2)cc1	x	0.0	426.1*	0.8	-0.9	x	0.0
Fc1ccccc1CNCCC(Cc1ccccc1)c1ccc2c(c1)OCO2 (stereo not given)	-17.2	0.0	194.1	-10.4	12.4	37.2	x
Cc1cc(C)cc(N(CC(=O)N2CCCCCC2)S(C)(=O)=O)c1	-4.2	0.0	-0.5	-5.0	-4.2	x	x
CCOC(=O)c1cnc2c(OC)cccc2c1N1CCN(c2ccccc2OC)CC1	4.5	0.3	+	9.8	9.3	54.7	0.1
CCOC(=O)c1c(S(=O)(=O)N2CCN(Cc3ccccc3)CC2)c(C)n(C)c1C	-7.2	0.0	13.9	x	11.7	x	x

High-throughput results: PubChem, several laboratories
